Test results from ChEMBL document CHEMBL1156676, “Peptidyl 3-substituted 1-hydroxyureas as isosteric analogues of succinylhydroxamate MMP inhibitors” (Eur J Med Chem, 2008).
Where a SMILES comes first, the peptide text is derived from it. The star is where a group is joined. Cbz = O=C(OCc1ccccc1)*

Tests used:
[1] = target: Matrix metalloproteinase-9 (Homo sapiens, UniProt P14780); assay: Inhibition of human recombinant MMP9
Method in brief: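 Pro-MMP-9 activated with APMA 1 mM, 1 h, 37 °C, used at 2.7 nM final. Preincubated 4 h at 25 °C with seven inhibitor concentrations in Tris 50 mM pH 7.5, NaCl 150 mM, CaCl2 10 mM, Brij 35 0.05%, DMSO 1%. Hydrolysis of Mca-Lys-Pro-Leu-Gly-Leu-Dpa-Ala-Arg-NH2 monitored by fluorescence (325/400 nm) every 15 s for 20 min, triplicate.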

Matrilysin = target: T1, Matrilysin (Homo sapiens, UniProt P09237); assay: Inhibition of human recombinant MMP7
T1 sequence (P09237 whole entry): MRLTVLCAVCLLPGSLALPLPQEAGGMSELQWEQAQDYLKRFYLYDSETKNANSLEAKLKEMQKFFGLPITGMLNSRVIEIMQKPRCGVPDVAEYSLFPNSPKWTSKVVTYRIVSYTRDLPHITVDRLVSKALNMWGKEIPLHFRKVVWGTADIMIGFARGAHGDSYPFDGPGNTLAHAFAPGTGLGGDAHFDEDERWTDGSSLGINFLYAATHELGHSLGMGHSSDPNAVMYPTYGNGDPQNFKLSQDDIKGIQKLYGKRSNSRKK
Method in brief: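 MMP-7 proenzyme was APMA-activated (1 mM, 1 h, 37 °C), final 2.4 nM. Incubated 4 h at 25 °C with inhibitor at seven concentrations in Tris 50 mM pH 7.5/NaCl 150 mM/CaCl2 10 mM/Brij 35 0.05%/DMSO 1%. Cleavage of Mca-Lys-Pro-Leu-Gly-Leu-Dpa-Ala-Arg-NH2 was followed fluorimetrically (325/400 nm) every 15 s over 20 min, triplicate.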

[2] = target: 72 kDa type IV collagenase (Homo sapiens, UniProt P08253); assay: Inhibition of human recombinant MMP2
Chain of 72 kDa type IV collagenase (P08253 whole entry): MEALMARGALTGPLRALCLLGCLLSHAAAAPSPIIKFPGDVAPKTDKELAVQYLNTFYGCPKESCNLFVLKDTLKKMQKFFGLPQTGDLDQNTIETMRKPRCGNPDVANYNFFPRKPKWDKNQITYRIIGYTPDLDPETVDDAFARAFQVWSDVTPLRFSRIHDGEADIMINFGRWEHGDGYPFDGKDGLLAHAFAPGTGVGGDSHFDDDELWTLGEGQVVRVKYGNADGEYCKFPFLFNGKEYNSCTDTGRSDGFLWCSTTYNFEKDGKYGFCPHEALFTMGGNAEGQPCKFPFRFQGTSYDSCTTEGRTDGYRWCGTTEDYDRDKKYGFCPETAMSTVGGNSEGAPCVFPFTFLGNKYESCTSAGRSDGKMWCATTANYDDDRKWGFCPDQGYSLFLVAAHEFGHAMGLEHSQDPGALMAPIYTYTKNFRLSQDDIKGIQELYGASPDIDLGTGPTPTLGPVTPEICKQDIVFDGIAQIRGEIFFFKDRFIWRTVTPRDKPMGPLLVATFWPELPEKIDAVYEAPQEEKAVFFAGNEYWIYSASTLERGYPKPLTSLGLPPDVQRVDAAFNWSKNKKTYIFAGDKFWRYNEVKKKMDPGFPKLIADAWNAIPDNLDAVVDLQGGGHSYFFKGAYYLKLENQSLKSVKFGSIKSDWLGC

Stromelysin-1 = Stromelysin-1 (Homo sapiens, UniProt P08254); assay: Inhibition of human recombinant MMP3
Chain of Stromelysin-1 (P08254 whole entry): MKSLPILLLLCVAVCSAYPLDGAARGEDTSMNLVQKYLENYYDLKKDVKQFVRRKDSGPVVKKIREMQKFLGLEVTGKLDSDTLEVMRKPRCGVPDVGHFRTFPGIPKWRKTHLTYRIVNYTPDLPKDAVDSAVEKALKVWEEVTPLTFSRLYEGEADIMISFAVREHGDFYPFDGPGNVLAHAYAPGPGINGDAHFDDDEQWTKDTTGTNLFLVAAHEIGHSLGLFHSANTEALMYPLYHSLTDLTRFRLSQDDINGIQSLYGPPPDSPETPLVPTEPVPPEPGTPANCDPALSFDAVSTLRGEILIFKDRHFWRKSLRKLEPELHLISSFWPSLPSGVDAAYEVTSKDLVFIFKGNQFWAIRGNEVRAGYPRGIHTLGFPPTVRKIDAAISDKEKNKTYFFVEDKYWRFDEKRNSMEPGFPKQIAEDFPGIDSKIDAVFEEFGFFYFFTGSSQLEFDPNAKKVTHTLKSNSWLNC

Neutrophil collagenase = Neutrophil collagenase (Homo sapiens, UniProt P22894); assay: Inhibition of human recombinant MMP8
Chain of Neutrophil collagenase (P22894 whole entry): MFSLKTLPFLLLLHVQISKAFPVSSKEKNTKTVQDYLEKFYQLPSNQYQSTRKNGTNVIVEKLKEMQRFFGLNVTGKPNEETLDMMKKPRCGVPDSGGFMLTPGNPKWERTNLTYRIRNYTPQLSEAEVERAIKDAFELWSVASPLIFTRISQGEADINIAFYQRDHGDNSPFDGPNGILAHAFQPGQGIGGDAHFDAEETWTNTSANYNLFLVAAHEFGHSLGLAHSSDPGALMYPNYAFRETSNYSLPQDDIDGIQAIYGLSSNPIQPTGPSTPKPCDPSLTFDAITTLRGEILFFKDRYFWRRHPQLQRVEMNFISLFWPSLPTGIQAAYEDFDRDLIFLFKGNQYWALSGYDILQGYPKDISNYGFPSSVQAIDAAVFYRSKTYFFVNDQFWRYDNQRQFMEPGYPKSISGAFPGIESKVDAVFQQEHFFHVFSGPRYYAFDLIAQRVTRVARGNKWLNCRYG

Interstitial collagenase = target: T2, Interstitial collagenase (Homo sapiens, UniProt P03956); assay: Inhibition of human recombinant MMP1
T2 sequence (P03956 whole entry): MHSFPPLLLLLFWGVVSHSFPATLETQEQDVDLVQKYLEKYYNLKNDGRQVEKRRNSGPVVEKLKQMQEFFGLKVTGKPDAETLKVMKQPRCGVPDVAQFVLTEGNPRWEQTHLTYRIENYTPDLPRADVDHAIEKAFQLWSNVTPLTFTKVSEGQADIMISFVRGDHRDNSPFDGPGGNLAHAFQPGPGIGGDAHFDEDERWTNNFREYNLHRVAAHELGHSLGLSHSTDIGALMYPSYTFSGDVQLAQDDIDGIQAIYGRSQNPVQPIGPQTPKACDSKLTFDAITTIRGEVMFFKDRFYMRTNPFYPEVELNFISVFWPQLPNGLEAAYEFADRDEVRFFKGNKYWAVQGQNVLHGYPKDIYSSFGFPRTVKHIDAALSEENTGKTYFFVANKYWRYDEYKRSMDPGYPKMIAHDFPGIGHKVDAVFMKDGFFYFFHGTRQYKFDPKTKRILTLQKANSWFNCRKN

Chain of Matrix metalloproteinase-9 (P14780 whole entry): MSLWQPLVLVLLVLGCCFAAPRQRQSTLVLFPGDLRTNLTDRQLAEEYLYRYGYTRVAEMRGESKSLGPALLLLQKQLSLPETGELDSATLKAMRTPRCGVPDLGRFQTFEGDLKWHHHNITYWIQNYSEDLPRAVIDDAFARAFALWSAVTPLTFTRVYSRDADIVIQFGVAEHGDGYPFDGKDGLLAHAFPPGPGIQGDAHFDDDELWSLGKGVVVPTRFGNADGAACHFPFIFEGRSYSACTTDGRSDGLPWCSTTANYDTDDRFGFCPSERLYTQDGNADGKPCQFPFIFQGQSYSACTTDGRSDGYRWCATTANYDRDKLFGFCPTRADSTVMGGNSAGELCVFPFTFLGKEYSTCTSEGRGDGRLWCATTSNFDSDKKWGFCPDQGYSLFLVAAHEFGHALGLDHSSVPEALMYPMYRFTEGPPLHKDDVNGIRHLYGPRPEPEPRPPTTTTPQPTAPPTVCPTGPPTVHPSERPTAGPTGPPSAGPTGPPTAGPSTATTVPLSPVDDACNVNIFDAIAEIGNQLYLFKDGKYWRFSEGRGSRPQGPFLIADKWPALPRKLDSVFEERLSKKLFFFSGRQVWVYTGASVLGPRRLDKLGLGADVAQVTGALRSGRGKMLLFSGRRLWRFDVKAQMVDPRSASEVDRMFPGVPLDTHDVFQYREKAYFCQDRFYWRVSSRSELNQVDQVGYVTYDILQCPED

| Compound | IC50 [1] | IC50 (Matrilysin) | IC50 [2] | IC50 (Stromelysin-1) | IC50 (Neutrophil collagenase) | IC50 (Interstitial collagenase) |
| --- | --- | --- | --- | --- | --- | --- |
| CNC(=O)[C@H](Cc1ccccc1)NC(=O)[C@@H](CC(=O)NO)CC(C)C | 0.00038 µM | 0.0083 µM |  |  |  |  |
| CNC(=O)[C@H](Cc1ccccc1)NC(=O)[C@@H](N)CC(C)C | > 300 µM | > 300 µM | > 300 µM |  |  |  |
| CNC(=O)[C@H](Cc1ccccc1)NC(=O)[C@@H](CC(C)C)NC(=O)NO | 200 µM | > 300 µM | > 300 µM | > 300 µM | 150 µM | > 300 µM |
| CNC(=O)[C@H](Cc1ccccc1)NC(=O)[C@H](CC(=O)NO)CC(C)C | 0.15 µM | 4.1 µM |  |  |  |  |
| CNC(=O)[C@H](Cc1ccccc1)NC(=O)[C@H](CC(C)C)NC(=O)NO | 20 µM | > 300 µM | 60 µM | > 300 µM | 70 µM | 270 µM |
| CNC(=O)[C@H](Cc1ccccc1)NC(=O)[C@H](N)CC(C)C | > 300 µM | > 300 µM | > 300 µM | > 300 µM | > 300 µM | > 300 µM |
| COC(=O)[C@H](Cc1ccccc1)NC(=O)[C@H](CC(C)C)NC(=O)OCc1ccccc1 (Cbz-Leu-Phe-OMe) | > 300 µM | > 300 µM | > 300 µM | > 300 µM | > 300 µM | > 300 µM |
